Reference: article PMC5808564 (ChemMedChem, 2017)
Converted amounts (≈) assume the structure as drawn.

Columns and labels:
[1] = biological target: T1, human HK 4 (human glucokinase, hGlk) (Homo sapiens, UniProt P35557); assay: Specificity assay against human glucokinase; assay type: biochemical; settings: read-out: % hGlk inhibition (10 μM)
T1 sequence (P35557 1-465): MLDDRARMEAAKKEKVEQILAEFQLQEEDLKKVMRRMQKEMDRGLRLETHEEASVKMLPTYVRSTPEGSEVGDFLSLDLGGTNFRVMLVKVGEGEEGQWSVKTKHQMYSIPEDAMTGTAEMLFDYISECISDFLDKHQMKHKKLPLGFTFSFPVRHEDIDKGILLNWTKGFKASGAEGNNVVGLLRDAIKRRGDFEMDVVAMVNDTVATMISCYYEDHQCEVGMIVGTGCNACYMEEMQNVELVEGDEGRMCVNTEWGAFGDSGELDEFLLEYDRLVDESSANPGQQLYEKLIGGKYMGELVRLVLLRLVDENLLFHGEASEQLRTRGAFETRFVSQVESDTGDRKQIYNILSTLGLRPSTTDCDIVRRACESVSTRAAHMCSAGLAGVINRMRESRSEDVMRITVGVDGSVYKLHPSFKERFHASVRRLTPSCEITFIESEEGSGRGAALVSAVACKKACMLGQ
In short: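 Uses human hexokinase 4 (glucokinase; GenBank BC001890). Activity is read through a coupled reaction in which glucose-6-phosphate dehydrogenase converts the glucose-6-phosphate formed to 6-phosphogluconate. The coincident NADPH formation is followed at 340 nm.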

[2] = biological target: Dopamine transporter (DAT) (Homo sapiens, UniProt Q01959); assay: PanLabs LeadProfilingScreen radioligand binding; settings: read-out: percent inhibition
Dopamine transporter (DAT), sequence (Q01959 whole entry): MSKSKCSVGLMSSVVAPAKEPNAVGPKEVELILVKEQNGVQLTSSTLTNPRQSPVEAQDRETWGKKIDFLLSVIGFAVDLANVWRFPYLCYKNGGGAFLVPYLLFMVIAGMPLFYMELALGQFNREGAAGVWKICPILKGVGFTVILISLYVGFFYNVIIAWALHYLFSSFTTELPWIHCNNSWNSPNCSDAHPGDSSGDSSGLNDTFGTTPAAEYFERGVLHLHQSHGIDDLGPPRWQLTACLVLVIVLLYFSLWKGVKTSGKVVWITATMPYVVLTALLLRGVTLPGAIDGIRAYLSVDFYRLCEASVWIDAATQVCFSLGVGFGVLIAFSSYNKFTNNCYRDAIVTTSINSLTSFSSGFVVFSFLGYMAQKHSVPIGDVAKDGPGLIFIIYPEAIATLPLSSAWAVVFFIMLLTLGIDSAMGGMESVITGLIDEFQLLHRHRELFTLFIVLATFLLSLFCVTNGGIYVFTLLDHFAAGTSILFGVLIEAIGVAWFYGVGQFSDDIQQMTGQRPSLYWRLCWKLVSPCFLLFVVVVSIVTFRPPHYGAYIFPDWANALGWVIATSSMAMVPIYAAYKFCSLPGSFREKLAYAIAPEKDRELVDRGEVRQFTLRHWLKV
In short: (§1)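 Test compound screened once, at 10 μM, against a panel of mammalian targets; each run in duplicate. Values are percent inhibition at that single concentration; no IC50 determinations were made.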

[3] = Plasma stability, human; assay type: in vitro ADME
[4] = Microsomal stability, mouse; assay type: in vitro ADME
[5] = Aqueous solubility, kinetic solubility method; settings: pH 7.4
[6] = biological target: T2, Serotonin (5-hydroxytryptamine) 5-HT1A (Homo sapiens, UniProt P08908); assay: PanLabs LeadProfilingScreen radioligand binding; settings: read-out: percent inhibition
T2 sequence (P08908 1-422): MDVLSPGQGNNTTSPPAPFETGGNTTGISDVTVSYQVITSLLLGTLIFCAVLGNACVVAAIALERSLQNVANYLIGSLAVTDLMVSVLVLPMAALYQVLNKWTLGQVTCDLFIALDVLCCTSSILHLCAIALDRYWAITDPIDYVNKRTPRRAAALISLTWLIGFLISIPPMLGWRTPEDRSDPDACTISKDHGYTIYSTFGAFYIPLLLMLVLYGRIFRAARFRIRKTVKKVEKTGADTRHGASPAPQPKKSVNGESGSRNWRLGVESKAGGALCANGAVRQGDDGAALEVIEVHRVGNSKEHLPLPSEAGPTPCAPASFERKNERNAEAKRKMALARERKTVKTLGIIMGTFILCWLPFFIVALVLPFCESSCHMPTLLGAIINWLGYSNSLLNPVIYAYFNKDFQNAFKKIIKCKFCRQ
In short: as §1

[7] = biological target: T3, Adrenergic α1B (Rattus norvegicus, UniProt P15823); assay: PanLabs LeadProfilingScreen radioligand binding; settings: read-out: percent inhibition
T3 sequence (P15823 1-515): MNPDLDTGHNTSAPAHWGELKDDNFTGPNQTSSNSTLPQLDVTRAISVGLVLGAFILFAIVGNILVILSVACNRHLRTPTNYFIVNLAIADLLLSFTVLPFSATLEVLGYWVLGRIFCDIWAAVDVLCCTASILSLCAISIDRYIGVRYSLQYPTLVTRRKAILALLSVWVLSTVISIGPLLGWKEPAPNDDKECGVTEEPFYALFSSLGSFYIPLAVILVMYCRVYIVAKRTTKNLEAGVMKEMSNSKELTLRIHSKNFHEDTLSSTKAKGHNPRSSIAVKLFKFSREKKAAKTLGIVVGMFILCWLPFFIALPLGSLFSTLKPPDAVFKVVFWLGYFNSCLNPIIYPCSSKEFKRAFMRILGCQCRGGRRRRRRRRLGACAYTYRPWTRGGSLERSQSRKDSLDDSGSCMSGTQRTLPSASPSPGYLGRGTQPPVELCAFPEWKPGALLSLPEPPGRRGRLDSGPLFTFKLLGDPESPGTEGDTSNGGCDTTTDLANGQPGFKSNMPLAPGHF
In short: as §1

[8] = biological target: recombinant T. brucei hexokinase 1 (rTbHK1) (Trypanosoma brucei, UniProt Q38C42); assay: biochemical; assay type: biochemical; settings: compared to bromide 2
[9] = PAMPA permeability
[10] = biological target: T4, Leukotriene, cysteinyl CysLT1 (Homo sapiens, UniProt Q9Y271); assay: PanLabs LeadProfilingScreen radioligand binding; settings: read-out: percent inhibition
T4 sequence (Q9Y271 1-337): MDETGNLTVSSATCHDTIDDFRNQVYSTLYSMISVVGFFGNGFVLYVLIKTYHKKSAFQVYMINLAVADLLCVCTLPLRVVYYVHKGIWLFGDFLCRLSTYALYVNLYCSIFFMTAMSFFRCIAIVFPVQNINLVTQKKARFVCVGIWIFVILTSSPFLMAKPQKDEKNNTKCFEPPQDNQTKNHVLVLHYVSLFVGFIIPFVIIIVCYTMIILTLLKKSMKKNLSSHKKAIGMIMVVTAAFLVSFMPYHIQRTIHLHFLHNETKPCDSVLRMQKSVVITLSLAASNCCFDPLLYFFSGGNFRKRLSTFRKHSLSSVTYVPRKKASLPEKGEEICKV
In short: as §1

[11] = system: Thyroid hormone; assay: PanLabs LeadProfilingScreen radioligand binding; settings: 10 μM, duplicate, rat
In short: as §1

[12] = biological target: Dopamine D1 (Homo sapiens, UniProt P21728); assay: PanLabs LeadProfilingScreen radioligand binding; settings: read-out: percent inhibition
Dopamine D1, sequence (P21728 whole entry): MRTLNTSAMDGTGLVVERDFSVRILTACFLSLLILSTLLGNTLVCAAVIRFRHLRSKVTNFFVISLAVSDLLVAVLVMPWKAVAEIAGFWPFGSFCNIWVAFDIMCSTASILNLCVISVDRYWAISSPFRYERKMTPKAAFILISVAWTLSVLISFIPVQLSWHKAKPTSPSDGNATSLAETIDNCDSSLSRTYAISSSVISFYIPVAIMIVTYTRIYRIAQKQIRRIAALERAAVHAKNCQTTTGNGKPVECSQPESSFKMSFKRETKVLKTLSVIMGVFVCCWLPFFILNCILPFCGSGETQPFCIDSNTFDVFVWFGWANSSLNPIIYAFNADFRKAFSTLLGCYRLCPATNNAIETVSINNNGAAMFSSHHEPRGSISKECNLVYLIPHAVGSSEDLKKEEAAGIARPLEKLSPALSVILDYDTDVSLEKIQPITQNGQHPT
In short: as §1

[13] = biological target: Histamine H2 (Homo sapiens, UniProt P25021); assay: PanLabs LeadProfilingScreen radioligand binding; settings: read-out: percent inhibition
Histamine H2, sequence (P25021 whole entry): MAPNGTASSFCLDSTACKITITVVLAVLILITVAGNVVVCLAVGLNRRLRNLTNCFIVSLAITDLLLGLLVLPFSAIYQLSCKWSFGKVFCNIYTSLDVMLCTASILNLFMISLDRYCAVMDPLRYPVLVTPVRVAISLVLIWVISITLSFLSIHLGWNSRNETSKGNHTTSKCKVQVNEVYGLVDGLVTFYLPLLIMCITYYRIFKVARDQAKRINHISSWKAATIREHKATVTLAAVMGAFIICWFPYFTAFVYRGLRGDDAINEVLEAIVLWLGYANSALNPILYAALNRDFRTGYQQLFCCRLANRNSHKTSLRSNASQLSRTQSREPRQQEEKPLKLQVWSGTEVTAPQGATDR
In short: as §1

[14] = system: IMR-90 human cells; assay: Human cell line toxicity testing; assay type: cell-based; settings: Homo sapiens, IMR-90, read-out: IMR90 toxicity (EC50)
[15] = system: T. brucei bloodstream form (BSF) parasites (cell line 90-13, a 427 strain); assay: microbe, parasite or virus in culture; assay type: cell-based, Trypanosoma brucei; settings: BLD = below level of detection
[16] = Microsomal stability, human; assay type: in vitro ADME
[17] = Plasma protein binding; assay type: in vitro ADME; settings: mouse, mouse species
[18] = biological target: Dopamine D3 (Homo sapiens, UniProt P35462); assay: PanLabs LeadProfilingScreen radioligand binding; settings: read-out: percent inhibition
Dopamine D3, sequence (P35462 whole entry): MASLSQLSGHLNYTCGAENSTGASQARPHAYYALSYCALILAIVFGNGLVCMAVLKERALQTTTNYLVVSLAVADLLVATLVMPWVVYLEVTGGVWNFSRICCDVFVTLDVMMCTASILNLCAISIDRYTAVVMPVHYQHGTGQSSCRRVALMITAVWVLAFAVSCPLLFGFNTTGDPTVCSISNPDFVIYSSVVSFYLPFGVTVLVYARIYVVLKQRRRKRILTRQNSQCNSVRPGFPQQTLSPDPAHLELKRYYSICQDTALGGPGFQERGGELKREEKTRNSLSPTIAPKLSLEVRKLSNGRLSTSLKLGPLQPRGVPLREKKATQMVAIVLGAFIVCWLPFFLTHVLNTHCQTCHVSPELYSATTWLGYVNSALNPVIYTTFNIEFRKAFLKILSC
In short: as §1

[19] = Plasma stability, mouse; assay type: in vitro ADME

CC(C)(C)c1ccc(C(=O)Nc2cc(Cl)c(-c3ccccc3)cc2C(=O)O)cc1 [Compound 4f]
inhibition at 10 µM [1]: 35.2 ± 8.3% | inhibition at 10 µM [2]: 88% | plasma stability, % parent remaining after 3 h [3]: 80.8% | microsomal stability, % parent remaining after 1 h [4]: 55.5% | solubility [5]: 9.6 µM (≈ 3.92 µg/mL) | inhibition at 10 µM [6]: 90% | inhibition at 10 µM [7]: 53% | improvement in rTbHK1 potency [8]: 3.5 fold | Papp ([9]; PAMPA permeability (Pe), donor pH 6.2, acceptor pH 7.4): 1.6 ×10⁻⁶ cm/s | Papp ([9]; pH 7.4, PAMPA permeability (Pe), donor pH 7.4, acceptor pH 7.4): 49 ×10⁻⁶ cm/s | inhibition at 10 µM [10]: 87% | percent inhibition [11]: 65% | inhibition at 10 µM [12]: 57% | inhibition at 10 µM [13]: 98% | EC50 [14]: > 25 µM | % T. brucei BSF growth inhibition (10 μM) ([15]; 10 μM compound, 10 µM): 95.4 ± 0.8% | inhibition at 10 µM ([15]; Trypanosoma brucei, A-427, read-out: % T. brucei BSF growth inhibition (10 μM), 10 μM compound): 95% | microsomal stability, % parent remaining after 1 h [16]: 46.5% | fraction unbound ([17]; 1 μM): 0.01 | fraction unbound ([17]; 10 μM): 0.009 | inhibition at 10 µM [18]: 86% | plasma stability, % parent remaining after 3 h [19]: 97.4%
